In publication PMC7511286 (European Journal of Drug Metabolism and Pharmacokinetics, 2020):

Key:
Assay type in all cases: in vivo, human
[1] = SAD study: safety and tolerability
Outline: (§1)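 Healthy males aged 18–55 took oral tablets. Treatment-emergent AEs were recorded by clinical evaluation. Vital signs (blood pressure, pulse), 12-lead and Holter ECG, physical examination, and urine and plasma laboratory tests were also assessed. AEs of special interest were hematuria and retroperitoneal colicky pain with suspected or confirmed nephrolithiasis. Subjects were hospitalized around dosing.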

[2] = Preliminary two-compartment population pharmacokinetic model on SAD and MAD data
Outline: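 A two-compartment model with first-order absorption, inter-compartmental transfer and elimination was fitted to plasma concentrations. Data were fasted single-dose and multiple-dose only; fed and pre-dosing data were excluded and MAD outliers kept. Parameters were ka, V1/F, V2/F, CL/F and Q/F, with k10, k12 and k21 derived from clearance/volume. Values below LLOQ (0.1 μg/ml) were left-censored. No covariate testing.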

[3] = MAD study: safety and tolerability
Outline: as §1

[4] = base model, inter-individual variability

Structure (SMILES): COc1cccc(-c2ccc(NC(=O)C3=C(C(=O)O)CCC3)c(F)c2)c1 [IMU-838, vidofludimus calcium]
- TEAE Flatulence: subjects having the event ([1]; 10 mg fasted, n = 6): 1 (16.7) N (%)
- TEAE Headache: subjects having the event ([1]; 10 mg fasted, n = 6): 1 (16.7) N (%)
- TEAE Micturition urgency: number of events ([1]; 10 mg fasted, n = 6): 1
- TEAE Micturition urgency: subjects having the event ([1]; 10 mg fasted, n = 6): 1 (16.7) N (%)
- TEAE Viral upper respiratory tract infection: number of events ([1]; 10 mg fasted, n = 6): 2
- TEAE Viral upper respiratory tract infection: subjects having the event ([1]; 10 mg fasted, n = 6): 2 (33.3) N (%)
- TEAEs Total: number of events ([1]; 10 mg fasted, n = 6): 5
- TEAEs Total: subjects having the event ([1]; 10 mg fasted, n = 6): 3 (50.0) N (%)
- TEAE Epistaxis: subjects having the event ([1]; 10 mg fed, n = 6): 1 (16.7) N (%)
- TEAEs Total: number of events ([1]; 10 mg fed, n = 6): 1
- TEAEs Total: subjects having the event ([1]; 10 mg fed, n = 6): 1 (16.7) N (%)
- TEAE Headache: subjects having the event ([1]; 20 mg fasted, n = 6): 1 (16.7) N (%)
- TEAEs Total: number of events ([1]; 20 mg fasted, n = 6): 1
- TEAEs Total: subjects having the event ([1]; 20 mg fasted, n = 6): 1 (16.7) N (%)
- TEAE Opiates positive: number of events ([1]; 30 mg fasted, n = 6): 1
- TEAE Opiates positive: subjects having the event ([1]; 30 mg fasted, n = 6): 1 (16.7) N (%)
- TEAEs Total: number of events ([1]; 30 mg fasted, n = 6): 1
- TEAEs Total: subjects having the event ([1]; 30 mg fasted, n = 6): 1 (16.7) N (%)
- TEAE Rhinitis: subjects having the event ([1]; 40 mg fasted, n = 5): 1 (20.0) N (%)
- TEAEs Total: number of events ([1]; 40 mg fasted, n = 5): 1
- TEAEs Total: subjects having the event ([1]; 40 mg fasted, n = 5): 1 (20.0) N (%)
- AEs of special interest (hematuria, retroperitoneal colicky pain) ([1]; all single doses): no AEs of special interest were observed
- total number of TEAEs ([1]; all single doses, 12 subjects): nine
- tolerability ([1]; single oral doses 10–40 mg): well tolerated
- Correlation coefficient IIV CL/F and IIV V1/F ([2]; base model): 0.387
- Exponential residual error ([2]; base model): 41.6 %CV
- V1/F (volume in central compartment), population estimate ([2]; base model): 2.98 L
- V2/F (volume in peripheral compartment), population estimate ([2]; base model): 6.31 L
- ka (absorption rate), population estimate ([2]; base model): 0.15 h⁻¹
- CL/F (apparent total clearance), population estimate ([2]; base model, fasted SAD and MAD data without pre-dosing): 4.47 mL/min
- k12 (inter-compartmental rate constant) ([2]; base model, derived, Eq. 2): 0.124 h⁻¹
- k21 (inter-compartmental rate constant) ([2]; base model, derived, Eq. 3): 0.0584 h⁻¹
- IIV on CL/F [2, 4]: 20.8 %CV
- IIV on V1/F [2, 4]: 49.4 %CV
- half-life ([2]; human, plasma, oral): 2.76 h
- half-life ([2]; male, human, plasma, oral): 33.1 h
- k el ([2]; male, human, plasma, oral): 2.5e-05 s⁻¹
- TEAE Abdominal pain upper: number of events ([3]; 25 mg (initiation dose), n = 8): 1
- TEAE Abdominal pain upper: subjects having the event ([3]; 25 mg (initiation dose), n = 8): 1 (12.5) N (%)
- TEAE Atrioventricular block first degree: number of events ([3]; 25 mg (initiation dose), n = 8): 1
- TEAE Atrioventricular block first degree: subjects having the event ([3]; 25 mg (initiation dose), n = 8): 1 (12.5) N (%)
- TEAE Diarrhea: subjects having the event ([3]; 25 mg (initiation dose), n = 8): 1 (12.5) N (%)
- TEAE Nasopharyngitis: subjects having the event ([3]; 25 mg (initiation dose), n = 8): 1 (12.5) N (%)
- TEAEs Cardiac disorders Total: number of events ([3]; 25 mg (initiation dose), n = 8): 1
- TEAEs Cardiac disorders Total: subjects having the event ([3]; 25 mg (initiation dose), n = 8): 1 (12.5) N (%)
- TEAEs Gastrointestinal disorders Total: number of events ([3]; 25 mg (initiation dose), n = 8): 2
- TEAEs Gastrointestinal disorders Total: subjects having the event ([3]; 25 mg (initiation dose), n = 8): 1 (12.5) N (%)
- TEAEs Infections and infestations Total: number of events ([3]; 25 mg (initiation dose), n = 8): 1
- TEAEs Infections and infestations Total: subjects having the event ([3]; 25 mg (initiation dose), n = 8): 1 (12.5) N (%)
- TEAEs Total: number of events ([3]; 25 mg (initiation dose), n = 8): 4
- TEAEs Total: subjects having the event ([3]; 25 mg (initiation dose), n = 8): 3 (37.5) N (%)
- number of drug-related TEAEs ([3]; 30 mg once daily): 18
- TEAE Abdominal pain: number of events ([3]; 30 mg, n = 12): 1
- TEAE Abdominal pain: subjects having the event ([3]; 30 mg, n = 12): 1 (8.3) N (%)
- TEAE Feces soft: number of events ([3]; 30 mg, n = 12): 2
- TEAE Feces soft: subjects having the event ([3]; 30 mg, n = 12): 2 (16.7) N (%)
- TEAE Flatulence: subjects having the event ([3]; 30 mg, n = 12): 6 (50.0) N (%)
- TEAE Gamma–glutamyl transferase increased: number of events ([3]; 30 mg, n = 12): 2
- TEAE Gamma–glutamyl transferase increased: subjects having the event ([3]; 30 mg, n = 12): 1 (8.3) N (%)
- TEAE Headache: subjects having the event ([3]; 30 mg, n = 12): 1 (8.3) N (%)
- TEAE Lipase increased: number of events ([3]; 30 mg, n = 12): 1
- TEAE Lipase increased: subjects having the event ([3]; 30 mg, n = 12): 1 (8.3) N (%)
- TEAE Musculoskeletal discomfort: number of events ([3]; 30 mg, n = 12): 1
- TEAE Musculoskeletal discomfort: subjects having the event ([3]; 30 mg, n = 12): 1 (8.3) N (%)
- TEAE Nausea: subjects having the event ([3]; 30 mg, n = 12): 1 (8.3) N (%)
- TEAEs Gastrointestinal disorders Total: number of events ([3]; 30 mg, n = 12): 14
- TEAEs Gastrointestinal disorders Total: subjects having the event ([3]; 30 mg, n = 12): 7 (58.3) N (%)
- TEAEs Investigations Total: number of events ([3]; 30 mg, n = 12): 3
- TEAEs Investigations Total: subjects having the event ([3]; 30 mg, n = 12): 2 (16.7) N (%)
- TEAEs Musculoskeletal and connective tissue disorders Total: number of events ([3]; 30 mg, n = 12): 1
